Measured values as given in ChEMBL document CHEMBL1151446, “The PhoQ-activating potential of antimicrobial peptides contributes to antimicrobial efficacy and is predictive of the induction of bacterial resistance” (2007).
In brackets after ≈: the same amount, converted by molar mass. Activity calls are given as the source filed them. The calls are words filed in the database; no cut-off is given here. Where a SMILES comes first, the peptide text is derived from it.

Legend:
[1] = test system: Salmonella enterica subsp. enterica; experiment: Antibacterial activity against wild type Salmonella enterica serovar Typhimurium ATCC 14028 after 16 hrs by modified twofold broth microdilution method; format: functional, Salmonella enterica subsp. enterica serovar Typhimurium; conditions: ATCC 14028, 16 h
Outline: (§1)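 Broth microdilution MBC assay: 5 × 10^5 bacteria/ml in LB with a linear gradient of peptide concentrations. Peptide dilutions were made fresh in 0.2% BSA, 0.01% acetic acid and added after the inoculum. Plates were incubated at 37°C for 16 h, then spotted onto LB agar. MBC was the lowest concentration with no growth, averaged over at least three trials.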

[2] = test system: Salmonella enterica subsp. enterica; experiment: Antibacterial activity against bacterial sensory kinase PhoQ deficient Salmonella enterica serovar Typhimurium CS009 after 16 hrs by modified twofold broth microdilution method; format: functional, Salmonella enterica subsp. enterica serovar Typhimurium; conditions: CS009, 16 h; outline: as §1
[3] = test system: Salmonella enterica subsp. enterica; experiment: Antibacterial activity against bacterial sensory kinase PhoQ deficient Salmonella enterica serovar Typhimurium expressing PhoPQ operon after 16 hrs by modified twofold broth microdilution method; format: functional, Salmonella enterica subsp. enterica serovar Typhimurium; outline: as §1
[4] = test system: Salmonella enterica subsp. enterica; experiment: Antibacterial activity against bacterial sensory kinase PhoP deficient Salmonella enterica serovar Typhimurium CS053 after 16 hrs by modified twofold broth microdilution method; format: functional, Salmonella enterica subsp. enterica serovar Typhimurium; conditions: CS053, 16 h; outline: as §1
[5] = test system: Salmonella enterica subsp. enterica; experiment: Antibacterial activity against bacterial sensory kinase PhoQ deficient Salmonella enterica serovar Typhimurium CS009 assessed as direct antimicrobial activity after 16 hrs by modified twofold broth microdilution method; format: functional, Salmonella enterica subsp. enterica serovar Typhimurium; outline: as §1
[6] = test system: Salmonella enterica subsp. enterica; experiment: Antibacterial activity against bacterial sensory kinase PhoQ deficient Salmonella enterica serovar Typhimurium CS009 assessed as PhoQ-activating potential after 16 hrs by modified twofold broth microdilution method relative to wild type Salmonella enterica serovar Typhimurium ATCC 14028; format: functional, Salmonella enterica subsp. enterica serovar Typhimurium
Outline: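 PAP was calculated as MBC against wild-type ATCC 14028 minus MBC against PhoQ mutant CS009. Both MBCs came from the broth microdilution assay: 5 × 10^5 bacteria/ml in LB, 37°C for 16 h, spotting onto LB agar, no-growth endpoint, averaged over at least three trials.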

[7] = target: T1, Virulence sensor histidine kinase PhoQ (Salmonella typhimurium (strain LT2 / SGSC1412 / ATCC 700720)) (UniProt P0DM80); experiment: Activation of PhoQ in Salmonella enterica serovar Typhimurium CS102 expressing PhoN fusion protein assessed as initiation of acid phosphatase reporter enzyme expression at 1 ug/ml in presence of 1 mM magnesium; conditions: Salmonella enterica subsp. enterica serovar Typhimurium
T1 sequence (whole entry): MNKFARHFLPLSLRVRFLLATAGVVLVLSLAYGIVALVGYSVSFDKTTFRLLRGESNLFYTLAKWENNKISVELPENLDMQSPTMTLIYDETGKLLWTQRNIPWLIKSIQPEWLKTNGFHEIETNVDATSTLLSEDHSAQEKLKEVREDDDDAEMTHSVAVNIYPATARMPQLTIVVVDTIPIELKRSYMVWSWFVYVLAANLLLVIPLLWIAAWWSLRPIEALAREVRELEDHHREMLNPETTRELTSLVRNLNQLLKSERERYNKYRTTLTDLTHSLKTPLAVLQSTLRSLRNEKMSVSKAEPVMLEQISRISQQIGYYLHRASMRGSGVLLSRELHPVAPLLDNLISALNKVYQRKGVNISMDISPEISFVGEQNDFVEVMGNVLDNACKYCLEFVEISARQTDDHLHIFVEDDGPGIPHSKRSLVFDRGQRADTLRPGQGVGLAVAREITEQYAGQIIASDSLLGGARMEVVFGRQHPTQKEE
Outline: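 PhoPQ reporter strain CS102 (PhoQ-regulated acid phosphatase PhoN fusion) incubated in LB with peptide at 1 μg/ml plus 1 mM magnesium; acid phosphatase activity measured. Reference conditions were 50 μM MgCl2 (activating) and 5 mM MgCl2 (repressive). Mean of three replicate experiments.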

[8] = test system: Salmonella enterica subsp. enterica; experiment: (§2) Antibacterial activity against wild type Salmonella enterica serovar Typhimurium ATCC 14028 preincubated till 4 hrs at dosing schedule of 1 ug/ml at time zero, 1 ug/ml at 1st hr, 2 ug/ml at 2nd hr and final 4 ug/ml at 3rd hr assessed as increase in minimum bactericidal concentration measured after 16 hrs by modified twofold broth microdilution method in presence of 1 mM Mg2+ relative to naive unadapted bacteria; format: functional, Salmonella enterica subsp. enterica serovar Typhimurium
[9] = test system: Salmonella enterica subsp. enterica; experiment: Antibacterial activity against wild type Salmonella enterica serovar Typhimurium ATCC 14028 assessed as direct antimicrobial activity after 16 hrs by modified twofold broth microdilution method; format: functional, organism-based
[10] = test system: Salmonella enterica subsp. enterica; experiment: Antibacterial activity against bacterial sensory kinase PhoP deficient Salmonella enterica serovar Typhimurium CS053 assessed as direct antimicrobial activity after 16 hrs by modified twofold broth microdilution method; format: functional, organism-based; outline: as §1
[11] = test system: Salmonella enterica subsp. enterica; experiment: as §2, with “hr” for “hr assessed as increase in minimum bactericidal concentration”, “Mg2+” for “Mg2+ relative to naive unadapted bacteria”; format: functional, organism-based
[12] = test system: Salmonella enterica subsp. enterica; experiment: Antibacterial activity against bacterial sensory kinase PhoQ deficient Salmonella enterica serovar Typhimurium CS009 by modified twofold broth microdilution method; format: functional, Salmonella enterica subsp. enterica serovar Typhimurium
[13] = test system: Salmonella enterica subsp. enterica; experiment: Antibacterial activity against wild type Salmonella enterica serovar Typhimurium ATCC 14028 by modified twofold broth microdilution method; format: functional, Salmonella enterica subsp. enterica serovar Typhimurium

Row | Compound | MBC [1] [µg/mL] | MBC [2] [µg/mL] | MBC [3] [µg/mL] | MBC [4] [µg/mL] | Activity [5] [µg/mL] | Activity [6] [µg/mL] | Activity [7] | fold change (FC) [8] | Activity [9] | Activity [10] | Activity [11] | MIC [12] [µg/mL] | MIC [13] [µg/mL]
1 | CC(C)C[C@H](NC(=O)[C@H](CCCCN)NC(=O)[C@H](CCC(N)=O)NC(=O)[C@H](CC(N)=O)NC(=O)[C@H](CC(C)C)NC(=O)[C@H](CC(=O)O)NC(=O)[C@H](CCC(=O)O)NC(=O)[C@@H]1CCCN1C(=O)[C@@H](NC(=O)[C@H](C)NC(=O)CN)[C@@H](C)O)C(=O)N[C@@H](CO)C(N)=O (H-GATPEDLNQKLS-NH2) | > 500 | > 500 | > 500 | > 500 | – | – | – | – | – | – | – | – | –
2 | CC[C@H](C)[C@H](NC(=O)[C@H](CCCCN)NC(=O)[C@@H](NC(=O)[C@@H](NC(=O)[C@H](CCCNC(=N)N)NC(=O)[C@H](C)NC(=O)[C@H](CC(C)C)NC(=O)[C@@H](N)CCCNC(=N)N)[C@@H](C)CC)C(C)C)C(=O)N[C@@H](CCCNC(=N)N)C(=O)N[C@H](C(=O)N[C@@H](C)C(=O)N[C@@H](CCCNC(=N)N)C(N)=O)C(C)C (H-RLARIVKIRVAR-NH2) | 68.8 (≈ 47.5 µM) | 13.1 (≈ 9.04 µM) | 69 (≈ 47.6 µM) | 13.3 (≈ 9.17 µM) | 13.1 | 55.7 | Active | <=10 | – | – | – | – | –
3 | CC[C@H](C)[C@H](NC(=O)[C@H](CCCNC(=N)N)NC(=O)[C@H](C)NC(=O)[C@H](CC(C)C)NC(=O)[C@@H](N)CCCNC(=N)N)C(=O)N[C@H](C(=O)N1CCC[C@H]1C(=O)N[C@H](C(=O)N[C@@H](CCCNC(=N)N)C(=O)N[C@H](C(=O)N[C@@H](C)C(=O)N[C@@H](CCCNC(=N)N)C(N)=O)C(C)C)[C@@H](C)CC)C(C)C (H-RLARIVPIRVAR-NH2) | > 500 | 46.7 (≈ 32.9 µM) | > 500 | 45.4 (≈ 32 µM) | 46.7 | – | Active | – | inactive | inactive | – | – | –
4 | CC[C@H](C)[C@H](NC(=O)[C@H](CCCNC(=N)N)NC(=O)[C@H](C)NC(=O)[C@H](CC(C)C)NC(=O)[C@@H](N)CCCNC(=N)N)C(=O)N[C@H](C(=O)N[C@H](C(=O)N[C@H](C(=O)N[C@@H](CCCNC(=N)N)C(=O)N[C@H](C(=O)N[C@@H](C)C(=O)NCC(N)=O)C(C)C)[C@@H](C)CC)C(C)C)C(C)C (H-RLARIVVIRVAG-NH2) | 31.4 (≈ 23.8 µM) | 8.6 (≈ 6.51 µM) | 34 (≈ 25.7 µM) | 10.1 (≈ 7.64 µM) | 8.6 | 22.8 | Active | – | – | – | – | – | –
5 | CC[C@H](C)[C@H](NC(=O)[C@H](CCCNC(=N)N)NC(=O)[C@H](C)NC(=O)[C@H](CC(C)C)NC(=O)[C@@H](N)CCCNC(=N)N)C(=O)N[C@H](C(=O)N[C@H](C(=O)N[C@H](C(=O)N[C@@H](CCCNC(=N)N)C(=O)N[C@H](C(=O)N[C@@H](C)C(=O)N[C@@H](CCCNC(=N)N)C(N)=O)C(C)C)[C@@H](C)CC)C(C)C)C(C)C (H-RLARIVVIRVAR-NH2) | 32.8 (≈ 23.1 µM) | 6.2 (≈ 4.36 µM) | 42.5 (≈ 29.9 µM) | 6.5 (≈ 4.57 µM) | 6.2 | – | Active | – | – | – | – | – | –
6 | CC[C@H](C)[C@H](NC(=O)[C@H](CCCNC(=N)N)NC(=O)[C@H](CCCNC(=N)N)NC(=O)[C@H](CC(C)C)NC(=O)[C@@H](N)CCCNC(=N)N)C(=O)N[C@H](C(=O)N[C@H](C(=O)N[C@H](C(=O)N[C@@H](CCCNC(=N)N)C(=O)N[C@H](C(=O)N[C@@H](C)C(=O)N[C@@H](CCCNC(=N)N)C(N)=O)C(C)C)[C@@H](C)CC)C(C)C)C(C)C (H-RLRRIVVIRVAR-NH2) | 11.5 (≈ 7.64 µM) | 4.2 (≈ 2.79 µM) | 30 (≈ 19.9 µM) | 3.8 (≈ 2.52 µM) | 4.2 | 7.3 | inactive | – | – | – | Active | – | –
7 | CC[C@H](C)[C@H](NC(=O)[C@H](CCCNC(=N)N)NC(=O)[C@H](Cc1c[nH]c2ccccc12)NC(=O)[C@H](CCCNC(=N)N)NC(=O)[C@@H](N)CCCNC(=N)N)C(=O)N[C@H](C(=O)N[C@H](C(=O)N[C@H](C(=O)N[C@@H](CCCNC(=N)N)C(=O)N[C@H](C(=O)N[C@@H](CCCNC(=N)N)C(=O)N[C@@H](CCCNC(=N)N)C(N)=O)C(C)C)[C@@H](C)CC)C(C)C)C(C)C (H-RRWRIVVIRVRR-NH2) | 10 (≈ 6.01 µM) | 5.7 (≈ 3.43 µM) | 19 (≈ 11.4 µM) | 6.4 (≈ 3.85 µM) | 5.7 | 34.3 | inactive | – | – | – | – | – | –
8 | CC1(C)S[C@@H]2[C@H](NC(=O)[C@H](N)c3ccccc3)C(=O)N2[C@H]1C(=O)O [AMPICILLIN] | – | – | – | – | – | – | – | – | – | – | – | 8 (≈ 22.9 µM) | 10 (≈ 28.6 µM)
9 | CC1(C)S[C@@H]2[C@H](NC(=O)C(C(=O)O)c3ccccc3)C(=O)N2[C@H]1C(=O)O (stereo not given in full) [CARBENICILLIN] | – | – | – | – | – | – | – | – | – | – | – | 8 (≈ 21.1 µM) | 10 (≈ 26.4 µM)
10 | CCn1cc(C(=O)O)c(=O)c2ccc(C)nc21 [NALIDIXIC ACID] | – | – | – | – | – | – | – | – | – | – | – | 3 (≈ 12.9 µM) | 3 (≈ 12.9 µM)
11 | CN(C)[C@@H]1C(O)=C(C(N)=O)C(=O)[C@@]2(O)C(O)=C3C(=O)c4c(O)cccc4[C@@](C)(O)[C@H]3C[C@@H]12 [TETRACYCLINE] | – | – | – | – | – | – | – | – | – | – | – | 3 (≈ 6.75 µM) | 3 (≈ 6.75 µM)
12 | COc1cc(Cc2cnc(N)nc2N)cc(OC)c1OC [TRIMETHOPRIM] | – | – | – | – | – | – | – | – | – | – | – | 1 (≈ 3.44 µM) | 1 (≈ 3.44 µM)
13 | GENTAMICIN | – | – | – | – | – | – | – | – | – | – | – | 16 | 16
